# Bioassay records (PubChem)
# APOBEC3A inh – human APOBEC3A DNA deaminase inhibition | hit rate 0.41% among 330,000 | P31941 | AID 493011 | inhibition, % at 20 µM | recombinant A3A, FAM/TAMRA ssDNA deamination fluorescence;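 active means at least 40% inhibition at 20 µM here, with at most 30% in a related deaminase screen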
# ARFGAP1 inhibitor – rat ARFGAP1 inhibition | Q62848 | Arfgap1-stimulated ARF1 GTP hydrolysis, GDP FP detection | inhibition, % at 16.5 µM | hit rate 0.26% among 360,000 | AID 651572;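 active means inhibition above a per-plate limit, mean inhibition of low control wells plus 3 SD, cut at about 25% in these data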
# Target sequence (Q62848 1-136 limits assumed): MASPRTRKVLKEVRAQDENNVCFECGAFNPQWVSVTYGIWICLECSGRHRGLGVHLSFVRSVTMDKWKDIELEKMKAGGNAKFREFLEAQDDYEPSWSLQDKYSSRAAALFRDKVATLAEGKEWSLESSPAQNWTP
#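 System: truncated rat Arfgap1 GAP domain / Benchmarks: high control wells lacking Arfgap1, low control full reaction with DMSO / Times: compound-enzyme preincubation 20 min, reaction 120 min, detection 60 min, 25 °C / Repeats: one replicate per compound / Also added: human ARF1(Δ1-17)-GTP substrate / Measured by: Tracer-displacement fluorescence polarization with EDTA stop, 620/688 nm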
# ASAP1 inh – ASAP1 ArfGAP inhibition. Q9ULH1. ASAP1-stimulated ARF1 GTP hydrolysis, GDP FP detection. inhibition, % at 16.5 µM. hit rate 0.19% among 360,000. AID 624377; in the data active means inhibition above about 25%
# A3G deaminase – inhibitors of human APOBEC3G DNA deaminase; AID 493012; inhibition, % at 20 µM; recombinant A3G, ssDNA deamination FAM/TAMRA fluorescence; Q9HC16; hit rate 0.28% among 330,000;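 active means inhibition of at least 40% at 20 µM, with no more than 30% in the related APOBEC3A deaminase screen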
# Target sequence (Q9HC16 whole entry, looked up): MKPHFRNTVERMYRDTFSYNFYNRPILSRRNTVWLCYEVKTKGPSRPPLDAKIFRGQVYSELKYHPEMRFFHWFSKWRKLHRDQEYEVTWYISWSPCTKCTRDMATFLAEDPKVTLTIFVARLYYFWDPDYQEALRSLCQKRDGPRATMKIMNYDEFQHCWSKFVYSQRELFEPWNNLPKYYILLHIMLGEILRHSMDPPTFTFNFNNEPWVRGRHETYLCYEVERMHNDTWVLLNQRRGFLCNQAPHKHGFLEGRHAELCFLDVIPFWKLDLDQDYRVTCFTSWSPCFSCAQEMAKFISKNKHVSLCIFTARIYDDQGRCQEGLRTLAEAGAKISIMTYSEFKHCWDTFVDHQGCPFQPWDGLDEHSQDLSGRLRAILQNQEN
# SUMO Mot1 rescue – SUMOylation pathway inhibition by Mot1-301 growth rescue | hit rate 1% among 320,000 | AID 2716 | growth rescue, % at 18.8 µM | S. cerevisiae Mot1-301 growth rescue, ATP luminescence, 38.5C; percent above DMSO median, 100 means doubled;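 active means every valid replicate shows activation above 250% relative to neutral control wells; inactive means the rest, any valid replicate at or below 250%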
# C2C12 statin – suppression of simvastatin myotoxicity; C2C12 myotubes + simvastatin, ATP luminescence, 48 h; scaled: DMSO 0, geranylgeraniol control 100; rescue of ATP level, % at 7.49 µM; hit rate 0.78% among 330,000; AID 602340;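 active means mean ATP rescue above about 67%, or every replicate alone reaching that limit, limit read from the data, passing the limit was not always enough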;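 further: myotubes were challenged with 10 µM simvastatin during compound exposure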
# Mot1 SUMO dose – SUMO pathway inhibitors in yeast Mot1-301 growth; shares compounds with SUMO Mot1 rescue; S. cerevisiae Mot1-301 galactose growth, ATP luminescence, 24 h; -100 = growth of slx-deleted rescue strain; growth activity, percent, % at 42 µM; 2,300 tested, under 10 active; AID 493004;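 active means Signal drops as the depositor expects, and the fitted half-maximal dose is no more than ten times the top valid tested dose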;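 further: more negative values mean stronger growth rescue toward the control strain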
# Numbers stand for hits; - = inactive; . = not tested or not shown; + = active, no number. Rows were chosen to be rich in hits. Some 2.1% of all compounds tested hit in one or more screens of this group.
SMILES,APOBEC3A inh,ARFGAP1 inhibitor,ASAP1 inh,A3G deaminase,SUMO Mot1 rescue,C2C12 statin,Mot1 SUMO dose
O=C(NCc1csc(-c2cccs2)n1)Nc1ccc(F)cc1F,-,-,-,-,437.8,.,-
Nc1nc(Cl)cc(Oc2ccccc2F)n1,-,-,-,-,-,-,.
Cc1ccc(C(=O)Nc2ccc(Br)cc2)cc1S(=O)(=O)Nc1ccccn1,-,-,-,-,-,.,.
CN(c1ccccc1C(=O)N1CCN(Cc2ccc3c(c2)OCO3)CC1)S(C)(=O)=O,-,-,-,-,+,.,-
CCOC(=O)N1CCN(c2c(F)cc3[nH]c(=S)[nH]c3c2Br)CC1,-,-,-,-,-,.,.
CCCC#Cc1ccc2c(c1)O[C@H](CN(C)C(=O)Nc1ccccc1F)[C@@H](C)CN([C@H](C)CO)S2(=O)=O,.,.,.,.,.,-,.
C[C@H](CO)N1C[C@H](C)[C@@H](CN(C)C(=O)c2ccccc2)OCCCC[C@H](C)Oc2ccc(NC(=O)NC3CCCCC3)cc2C1=O,.,.,.,.,.,-,.
COc1cccc(CNC(=O)[C@@H]2N[C@@H]3c4ccc(/C=C/c5ccccc5)c(=O)n4C[C@@H]3[C@H]2CO)c1,.,.,.,.,.,-,.
COC(=O)c1ccc(Cn2cc(Cl)cn2)cc1,-,-,-,-,652.1,-,-
CN(C)C(CNC(=O)c1ccc(C2SCCS2)cc1)c1ccccc1 (centres undefined),-,-,-,-,-,-,.
CC1(OC(=O)C2CCCC2)C(=O)C=C2C=C(c3ccsc3)OC=C2C1=O (centres undefined),-,-,-,-,506,-,-
CCOc1ccc(Cl)cc1-c1cc(C(=O)Nc2cc(OC)ccc2OC)[nH]n1,.,.,.,.,.,-,.
O=C(CSc1nnnn1C1CC2CCC1C2)Nc1ccnc2ccccc12 (centres undefined),-,-,-,-,775,.,-
O=C1CCN(Cc2ccccc2)CCN1CCOc1ccccc1,-,-,-,-,857.8,-,-
O=C(CCC(=O)OCC(=O)c1ccc(Br)cc1)Nc1cccc2cccnc12,-,-,-,-,428.9,-,-
COc1ccc(-c2cn(CC[C@@H]3CC[C@H](NC(=O)NC(C)C)[C@H](CO)O3)nn2)cc1,.,.,.,.,.,-,.
CCCSC1=N/C(=C\c2ccc3c(c2)OCO3)C(=O)S1,-,-,-,-,-,.,.
O=C(N/N=C/c1ccc([N+](=O)[O-])o1)c1cc2ccccc2o1,-,-,-,-,-,.,.
COCCCn1c2nc3ccccc3nc2c2c(=O)n(Cc3ccc(Cl)cc3)cnc21,-,-,-,-,425.4,-,-
COc1ccc(C(=O)Nc2ccc3c(c2)nc(CCNC(C)=O)n3C)cc1,-,-,-,-,-,-,.
Cc1ccccc1N(C(=O)Cc1c[nH]c2ccccc12)C(C(=O)NC1CCCCC1)c1ccco1 (centres undefined),-,-,-,-,-,.,.
COc1ccc(NC(=O)C2CCN(c3cc(C)nc(-c4ccccc4)n3)CC2)cc1,-,-,-,-,+,-,-
O=C(CC(c1ccccc1)c1ccccc1O)NCCN1CCOCC1 (centres undefined),-,-,-,-,428.3,.,-
C[C@@H]1CN([C@H](C)CO)C(=O)Cc2cc(NC(=O)CCN3CCOCC3)ccc2O[C@@H]1CN(C)S(=O)(=O)c1cccs1,.,.,.,.,.,-,.
Cc1cc(=O)oc2c3c(cc(OCC(=O)N4CCC[C@H]4C(=O)O)c12)OC(C)(C)CC3,-,-,-,-,-,-,.
SMILES,APOBEC3A inh,ARFGAP1 inhibitor,ASAP1 inh,A3G deaminase,SUMO Mot1 rescue,C2C12 statin,Mot1 SUMO dose
COc1ccc(C(=O)CC(=O)C(=O)Nc2ccc(C)c(C)c2)cc1,-,-,-,-,538.5,-,-
CO[C@@H]1CN(C)C(=O)c2cc(NC(=O)C3CCCC3)ccc2OC[C@@H](C)N(S(=O)(=O)c2ccc(Cl)cc2)C[C@H]1C,.,.,.,.,.,-,.
COc1ccc(Cc2nc(C(=O)NCc3ccccc3OC)cs2)cc1,-,-,-,-,-,-,.
CN(C)C(CNC(=O)CNC(=O)c1ccc(Br)cc1)c1ccccc1 (centres undefined),-,-,-,-,598.6,-,-
Cc1ccc(CC(=O)O/N=C(\N)c2cccc([N+](=O)[O-])c2)cc1,-,-,-,-,448.1,.,-
Cc1nc2cc(C(=O)O)ccc2s1,-,-,-,-,-,-,.
O=C(COc1ccc(F)cc1Cl)N(Cc1nnc(-c2ccccc2Cl)o1)C1CC1,-,-,-,-,509.6,.,-
C/C(N)=C(/C#N)C(=O)CSc1nnc(-c2ccccc2)n1C,-,-,-,-,539,.,-
O=C(C[C@@H]1CC[C@@H]2[C@H](COC[C@H](O)CN2Cc2ccccc2)O1)NCCc1ccccc1,.,.,.,.,.,-,.
CNC[C@@H]1Oc2ccc(NC(=O)Nc3cccc4ccccc34)cc2C(=O)N([C@H](C)CO)C[C@H]1C,.,.,.,.,.,-,.
C[C@@H]1CN([C@@H](C)CO)C(=O)c2cc(C3=CCCC3)cnc2O[C@H]1CN(C)Cc1cccnc1,.,.,.,.,.,-,.
O=C(C[C@H]1C[C@H]2c3cc(NC(=O)C4CCC4)ccc3O[C@H]2[C@H](CO)O1)NCc1ccccc1F,.,.,.,.,.,-,.
CCN(CC)c1ccc(C=C2C(=O)OC(c3ccccc3)OC2=O)cc1 (centres undefined),-,-,-,-,+,.,-
O=C(C1=C(O)C(=O)N(CCN2CCOCC2)C1c1ccc(F)cc1)c1cc2ccccc2o1 (centres undefined),-,-,-,-,-,-,.
CCOC(=O)c1c(NC(=O)c2ccc(S(=O)(=O)N(C)CC3CCCO3)cc2)sc2c1CCN(C)C2 (centres undefined),-,-,-,-,-,-,.
C[C@H](NC(=O)[C@@H]1[C@@H](CO)[C@@H]2Cn3c(ccc(-c4ccccc4)c3=O)[C@H]1N2C)c1ccccc1,.,.,.,.,.,-,.
CCC1(CC)NC(=O)N(CC(=O)N2N=C(c3ccc(Cl)cc3)CC2c2ccco2)C1=O (centres undefined),-,-,-,-,580.8,-,-
COC(=O)C1C(c2ccc(OC)c(OC)c2)NC(c2ccc(OC)c(OC)c2)C(C(=O)OC)S1(=O)=O (centres undefined),-,-,-,-,519.6,.,-
CCCN(CC1CC1)C(=O)COc1ccccc1C(=O)NCc1ccccc1,-,-,-,-,801.6,-,-
O=C(c1ccc([N+](=O)[O-])cc1)N1CCN(c2ncc(Br)cn2)CC1,-,-,-,-,656.3,-,-
Cc1ccc(S(=O)(=O)Nc2ccc3c(c2)CC(=O)N([C@@H](C)CO)C[C@H](C)[C@@H](CN(C)S(=O)(=O)c2ccc(Cl)cc2)O3)cc1,.,.,.,.,.,-,.
O=C(CCN1CCCCC1)N[C@@H]1CC[C@@H](CCNS(=O)(=O)c2ccccc2)O[C@H]1CO,.,.,.,.,.,-,.
CSc1cccc(NC(=S)N2CCCN(Cc3ccccc3F)C2)c1,-,-,-,-,496.1,-,-
Cc1ccc2c(c1)N(CC(=O)NCC1CCCO1)C(=O)C(C)O2 (centres undefined),-,-,-,-,521.8,.,-
